Measured values taken from ChEMBL document CHEMBL5104216, “Fragment-Sized Thiazoles in Fragment-Based Drug Discovery Campaigns: Friend or Foe?” (ACS Med Chem Lett, 2022).

Key:
[1] = Redox activity of compound assessed as redox index at 100 uM measured by HRP-PR assay; format: physicochemical
How it was run: (§1)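 H2O2 from redox cycling, with or without DTT, detected with horseradish peroxidase-phenol red (HRP-PR).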

[2] = biological target: Replicase polyprotein 1ab (Severe acute respiratory syndrome coronavirus 2) (UniProt P0DTD1); assay: Inhibition of recombinant SARS-CoV-2 3CLpro expressed in Escherichia coli NiCo21(DE3) assessed as residual activity at 500 uM using DABCYL-KTSAVLQSGFRKME-EDANS as substrate preincubated for 30 mins followed by substrate addition and measured by FRET assay relative to control
How it was run: (§2)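 Kinetic fluorescence read-out of cleavage of a FRET substrate carrying a DABCYL–EDANS pair. Compounds were tested at 500–625 μM, and <50% residual activity was taken as the activity threshold. To exclude false positives, absorbance at the excitation and emission wavelengths and autofluorescence of the compounds were measured.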

[3] = Redox activity of compound assessed as redox index at 100 uM in presence of 100 uM TCEP measured by H2DCFDA assay; format: physicochemical
How it was run: (§3)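 Reactive oxygen species, with or without the reducing agent TCEP, detected with the fluorescent probe H2DCFDA. Compound spectral interference (autofluorescence) checked under the assay conditions.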

[4] = Redox activity of compound assessed as redox index at 10 uM measured by resazurin assay; format: physicochemical
How it was run: (§4)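 Free radicals formed by redox cycling with DTT detected with resazurin by fluorimetric read-out. Spectral interference checked.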

[5] = system: Mycobacterium tuberculosis; assay: Inhibition of Mycobacterium tuberculosis MetAP1a assessed as residual activity at 625 uM using L-methionine 7-amido-4-methylcoumarin as fluorogenic substrate and measured by fluorescence based assay
How it was run: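 Kinetic fluorescence assay in which the enzyme hydrolyses L-methionine 7-amido-4-methylcoumarin to fluorescent 7-amino-4-methylcoumarin. Compounds were tested at 500–625 μM, and activity was called at <50% residual activity. Spectral interference was checked by measuring absorbance at the excitation and emission wavelengths and compound autofluorescence.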

[6] = Thiol reactivity of compound measured by TNB2- assay; format: physicochemical
How it was run: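 Reactivity toward the thiol surrogate TNB2– in a nonproteinaceous setting without TCEP. Reversibility tested by adding TCEP and checking that absorbance was restored.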

[7] = biological target: D-alanine--D-alanine ligase B (Escherichia coli K-12) (UniProt P07862); assay: Inhibition of recombinant Escherichia coli DdlB assessed as residual activity at 500 uM using D-alanine as substrate incubated for 20 mins and measured by malachite green based colorimetric assay relative to control
How it was run: (§5)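 Screened at 500–625 μM with malachite green colorimetric read-out. Activity threshold was <50% residual activity.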

[8] = biological target: Replicase polyprotein 1ab (Severe acute respiratory syndrome coronavirus 2) (UniProt P0DTD1); assay: Inhibition of recombinant SARS-CoV-2 3CLpro expressed in Escherichia coli NiCo21(DE3) assessed as residual activity at 500 uM using DABCYL-KTSAVLQSGFRKME-EDANS as substrate preincubated for 30 mins in presence of 1mM DTT followed by substrate addition and measured by FRET assay relative to control; how it was run: as §2
[9] = biological target: UDP-N-acetylglucosamine 1-carboxyvinyltransferase (Escherichia coli K-12) (UniProt P0A749); assay: Inhibition of recombinant Escherichia coli MurA assessed as residual activity at 500 uM using UDP-N-acetylglucosamine as substrate preincubated for 30 mins in presence of 1 mM DTT followed by substrate addition and measured by malachite green based colorimetric assay relative to control
[10] = Aqueous stability of the compound at pH 7.4 measured after 60 mins by spectrophotometric analysis; format: physicochemical; conditions: buffer, pH 7.4, 1 h
How it was run: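 Followed by spectrophotometry as changes in the compound absorption spectrum over time in 50 mM Tris-HCl pH 7.4, 0.5 mM EDTA, read after 60 min in 96-well microplate format. Compounds with low absorbance were not evaluated.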

[11] = biological target: UDP-N-acetylglucosamine 1-carboxyvinyltransferase (Escherichia coli K-12) (UniProt P0A749); assay: Inhibition of recombinant Escherichia coli MurA assessed as residual activity at 500 uM using UDP-N-acetylglucosamine as substrate and measured by malachite green based colorimetric assay relative to control; how it was run: as §5
[12] = Redox activity of compound assessed as redox index at 100 uM measured by H2DCFDA assay; format: physicochemical; how it was run: as §3
[13] = biological target: UDP-N-acetylglucosamine 1-carboxyvinyltransferase (Escherichia coli K-12) (UniProt P0A749); assay: Inhibition of recombinant Escherichia coli MurA assessed as residual activity at 500 uM using UDP-N-acetylglucosamine as substrate preincubated for 30 mins followed by substrate addition and measured by malachite green based colorimetric assay relative to control
How it was run: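 E. coli MurA at 500–625 μM with 30 min preincubation before substrate addition. Malachite green colorimetric read-out. Activity threshold was <50% residual activity.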

[14] = Redox activity of compound assessed as redox index at 1 uM measured by resazurin assay; format: physicochemical; how it was run: as §4
[15] = Redox activity of compound assessed as redox index at 100 uM in presence of 1 mM DTT measured by HRP-PR assay; format: physicochemical; how it was run: as §1
[16] = Thiol reactivity of compound at 100 uM measured by DTNB assay; format: physicochemical

Chain of UDP-N-acetylglucosamine 1-carboxyvinyltransferase (Escherichia coli K-12) (P0A749 whole entry): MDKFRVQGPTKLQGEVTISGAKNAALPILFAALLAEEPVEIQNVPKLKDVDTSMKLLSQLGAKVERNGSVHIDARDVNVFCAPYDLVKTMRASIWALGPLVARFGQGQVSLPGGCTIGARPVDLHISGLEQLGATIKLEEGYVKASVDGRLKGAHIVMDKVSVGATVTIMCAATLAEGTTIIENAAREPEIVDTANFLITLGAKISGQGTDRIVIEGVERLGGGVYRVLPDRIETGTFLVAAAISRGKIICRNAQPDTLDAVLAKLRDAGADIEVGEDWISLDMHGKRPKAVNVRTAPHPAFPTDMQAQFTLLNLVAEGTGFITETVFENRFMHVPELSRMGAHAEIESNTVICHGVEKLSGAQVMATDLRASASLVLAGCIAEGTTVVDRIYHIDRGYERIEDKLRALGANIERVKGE

Structure (SMILES) | Activity_index [1] | Activity [2] | Activity_index [3] | Activity_index [4] | Activity [5] | Activity [6] | Activity [7] | Activity [8] | Activity [9] | Stability [10] | Activity [11] | Activity_index [12] | Activity [13] | Activity_index [14] | Activity_index [15] | Activity [16]
O=C(O)c1csc(Nc2cccc3ncccc23)n1 | 1 | 42.7% | 1.6 | 2.4 | 36.8% | Active | 82% | 41.2% | 80.9% | Stable | 1.4% | 1.3 | 0% | 1 | 1 | 
CCOC(=O)c1sc(Br)nc1C | 1 | 91.6% | 1.3 | 0.9 | 115% | Active | 93% | 85.8% | 103% | Unstable | 19.5% | 1.3 | 9.1% | 0.9 | 1 | 
Cc1cnc(N)s1 | 1 | 88% | 1.3 | 0.9 | 118% | Active | 92% | 79.8% | 94.6% | Stable | 95.2% | 1.3 | 85.2% | 1 | 1 | 
Cc1nc(CCl)cs1 | 1 | 96.8% | 0.8 | 0.9 | 124% | Active | 100% | 90.9% | 112% |  | 89.6% | 1 | 48.4% | 0.9 | 1 | Active
Nc1ncc(Br)s1 | 1 | 42.5% | 1.5 | 1.1 | 156% | Active | 91% | 79.4% | 100% | Stable | 21.1% | 1.6 | 9% | 0.9 | 1 | 
N#Cc1cnc(NC(=O)C(=O)O)s1 | 1 | 104% | 0.7 | 0.9 | 150% | Active | 105% | 97.6% | 114% | Stable | 112% | 0.9 | 90.6% | 0.9 | 1 | 
O=C(O)c1csc(-c2ccc(F)cc2)n1 | 0.8 | 82.6% | 0.8 | 0.9 | 141% | Active | 94% | 88.1% | 90% | Stable | 58.7% | 1.1 | 12.8% | 0.9 | 1 | 
N#Cc1cnc(N)s1 | 1 | 1.1% | 0.8 | 1.2 | 90.8% | Active | 91% | 74.1% | 102% | Stable | 18.9% | 1 | 6.1% | 0.9 | 1 | 
N#Cc1cnc(Br)s1 | 1 | 101% | 0.8 | 1 | 128% | Active | 94% | 75.5% | 100% | Stable | 96% | 1 | 94.3% | 0.9 | 1 | 
NCCc1cn(Cc2cscn2)nn1 | 0.9 | 87.2% | 1.5 | 0.9 | 94% | Active | 82% | 87.4% | 110% |  | 28.1% | 1.2 | 0% | 1 | 1 | 
COC(=O)CC(=O)Nc1ncc(C#N)s1 | 1 | -4.7% | 1 | 1 | 92.6% | Active | 88% | 86.3% | 112% | Stable | 29.7% | 0.9 | 5.8% | 0.9 | 1 | 
CCOC(=O)c1csc(N)n1 | 0.8 | 18.9% | 0.7 | 1 | 93.7% | Active | 89% | 76.3% | 105% | Stable | 18.6% | 1.1 | 9% | 0.9 | 1 | 
O=S(=O)(Cc1ccccc1)Nc1nccs1 | 0.8 | 20% | 10.2 | 2 | 45.2% | Active | 93% | 82.8% | 94% | Stable | 0% | 22.2 | 0% | 1 | 1 | 
O=C(O)C(=O)Nc1ncc(Br)s1 | 1 | 62.2% | 1.2 | 0.9 | 28.9% | Active | 94% | 82.8% | 112% | Stable | 11.3% | 1 | 1.2% | 0.9 | 1 | 
